Shown are actives, neighbours in structure and some others; about 6.3% of the full set was active somewhere.
PostGolgi yeast: growth inhibition of a yeast mutant, post-Golgi transport screen | post-Golgi transport phenotypic cell assay | inhibition, % at 10 µM | 98,000 tested, 0.9% active | AID 739;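 also: yeast cells grown in 1536-well plates; yeast grown about 18 h at 30C before absorbance read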
PostGolgi ctrl: inhibits growth of the yeast control strain; efflux-deficient yeast background strain, growth absorbance A615, 16 h; inhibition, % at 10 µM; 98,000 tested, 5% active; AID 738
tolC growth inh: blocks growth of E. coli BW25113 tolC mutant | OD615 | AID 573 | 65,000 tested, 2.2% active | growth inhibition, % at 10 µM (by protocol);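 active = growth inhibition at or above a cutoff equal to the mean over every tested compound plus 3 SD, cut at about 60% in these data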;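 also: growth measured after 20 h incubation at 37 °C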
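Test system – E. coli BW25113 ΔtolC::kan, tolC deletion mutant strain · Detection – OD at 615 nm · Buffer or medium – LB with kanamycin 50 µg/mL · Times – 20 h compound exposure of bacteria at 37 °C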
Ecoli WT expand: growth inhibitors of E. coli BW25113 wild type | 98,000 tested, 0.15% active | growth inhibition, % at 100 µM | OD600 absorbance | AID 710;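 active = growth inhibition above about 50% at one test dose, limit read from the data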;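 also: growth measured after 20 h incubation at 37 °C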
* hit, by the source's call; nt = not tested or not shown. Rule as the data show it, unless noted: active = inhibition above about 30%; inactive = the rest.

SMILES	PostGolgi yeast	PostGolgi ctrl	tolC growth inh	Ecoli WT expand
CCOC(=O)CSC1=C(C#N)C(c2ccccc2OCC)C(C(=O)OCC)C(=O)N1 (stereo unspecified)	7	1	18	5
CCCCOC(=O)Nc1ccc(C(=O)OCCC)cc1	0	5	67*	5
CC1=C(C(=O)OCc2ccccc2)C(c2cccnc2)c2c(n(C)c(=O)n(C)c2=O)N1 (stereo unspecified)	-2	11	nt	-2
COc1ccc(NC(=S)NC(NC(=O)c2ccc(Cl)cc2Cl)C(Cl)(Cl)Cl)c([N+](=O)[O-])c1 (stereo unspecified)	69*	22	nt	-11
COc1ccccc1-c1cc(-c2cc(Cl)ccc2O)n[nH]1	-2	6	14	-1
Cc1noc(C)c1C(=O)Nc1sc(C)c(-c2ccccc2)c1C#N	6	28	97*	-4
COc1cccc(C(=O)Nc2ncc3c(n2)CC(C)(C)CC3=O)c1	-4	-1	-13	-4
Cc1ccc(C)c(N2CCN(C(=O)CN(C)S(=O)(=O)c3cnc[nH]3)CC2)c1	-9	6	-5	-4
CCOC(=O)N1CCN(C(=O)COc2ccc(S(=O)(=O)Nc3ccc(OCC)cc3)cc2)CC1	15	5	68*	0
CC(C)c1nc(SCC(=O)Nc2nc3c(s2)CCCC3)c2ccccc2n1	22	39*	nt	-5
O=c1cc(NCc2ccco2)[nH]c(=O)n1-c1ccc(Br)cc1	5	37*	-3	-3
O=C(OCc1nnc(-c2ccccc2)o1)c1ccc(S(=O)(=O)NCc2ccco2)cc1	11	4	6	-4
COc1ccc(Cc2nnc(N)s2)cc1	-8	-8	nt	1
Cc1nn(-c2ccc(C(=O)O)cc2)c(N)c1-c1ccccc1	4	9	-14	-17
Cc1cc(C)cc(N2C(=O)CC(n3ccnc3)C2=O)c1 (stereo unspecified)	5	32*	-10	3
Cc1ccccc1OCc1nnc(SCC(=O)NCc2ccccc2)n1C	-6	14	-8	2
C=CCOC(=O)C1=C(C)Nc2ncnn2C1c1cccs1 (stereo unspecified)	31*	15	nt	-1
Clc1cccc(-c2cc3nc4c(c(N5CCOCC5)n3n2)CCCC4)c1	-1	88*	25	-4
CCOC(=O)c1oc2ccccc2c1NC(=O)c1ccc(Cl)s1	1	0	nt	-5
Clc1ccc(C2=Nn3c(nnc3-c3n[nH]c4c3CCC4)SC2)cc1Cl	14	38*	99*	11
CCOC(=O)C1CCN(C(c2cccc(F)c2)c2sc3nc(C)nn3c2O)CC1 (stereo unspecified)	5	37*	-5	6
Cc1c(C(=O)Nc2cccc3cccnc23)oc2ccccc12	1	-7	-12	-13
Cc1ccc(NC(=O)C2CC(=O)N(c3ccc4c5c(cccc35)CC4)C2)cc1 (stereo unspecified)	-3	31*	nt	-12
Cc1cc(C)cc(NC(=S)NC(=O)CCN2C(=O)c3ccccc3C2=O)c1	87*	92*	nt	11
Clc1ccc(-c2nc3cnccn3c2NC2CCCC2)cc1	22	31*	nt	7
SMILES	PostGolgi yeast	PostGolgi ctrl	tolC growth inh	Ecoli WT expand
COc1cc2c(cc1NC(=O)CC1SC(N3CCCC3)=NC1=O)oc1ccccc12 (stereo unspecified)	-1	11	10	-10
CC(C)SC1=NC(C)(C)C=C(/C=C/c2c(Cl)cccc2Cl)N1	1	74*	nt	-7
CN1C(=O)c2cccc3c(S(=O)(=O)NCc4ccco4)ccc1c23	-6	4	16	-1
COc1c(S(=O)(=O)n2nc(C)cc2C)ccc(Cl)c1Cl	-2	31*	4	0
O=c1c2c([nH]c3ccc(Br)cc13)CCCC2	nt	nt	3	nt
COc1cc(CN(C(=O)c2ccco2)c2ccc(C)cc2)ccc1O	-12	12	21	29
O=C(COc1ccc(Cl)cc1)N(Cc1ccccc1)c1ccccn1	-4	33*	nt	-11
O=C(CSc1nnnn1-c1cccnc1)NCc1cccs1	-2	-7	-23	3
CCCCn1nc(NC(=O)c2cccs2)c2cc3ccccc3nc21	-3	17	91*	-12
O=C(O)CCN1C(=O)/C(=C\c2ccc(-c3nc4ccccc4s3)o2)SC1=S	-10	5	nt	-12
Cc1nc(SCc2nc3ccccc3[nH]2)c2oc3ccccc3c2n1	4	38*	42	-14
CN1CCCN(C(=O)c2cc(=O)[nH]c3ccccc23)c2nc3ccccc3nc21	0	8	0	-8
Cc1cccc(CN2C(=O)CCSc3ccc(Cl)cc32)c1	8	28	nt	4
C=CCNC(=O)c1onc(CSc2ccc(F)cc2)c1C(=O)NCCOC	0	46*	nt	0
O=S(=O)(c1ccc(Br)cc1)N1CCCC1c1nc2ccccc2s1 (stereo unspecified)	-7	40*	nt	-15

From PubChem BioAssay
